PGC1a acetyl up = raises PGC1a acetylation signal in U2OS cells. U2OS PGC1a acetylation AlphaScreen, overnight. AID 651723. hit rate 0.21% among 350,000. activation, % at 15.6 µM;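 active = every replicate reaching activation of at least 50%, whatever the mean replicate activation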;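 also: hits raise the AlphaScreen acetylation signal above neutral controls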
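System: Flag-PGC1a/GCN5 U2OS cells | Quantity: 7000 cells/well | Times: Overnight compound treatment, 37 °C | Measured by: AlphaScreen proximity luminescence, anti-acetyl-lysine antibody | Dosing: One concentration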
Each line names hits and unclear results; the compound was inactive in the other large screens. A selection follows.

CC/C(=C(\c1ccccc1)c1ccc(OCCN(C)C)cc1)c1ccccc1	PGC1a acetyl up 124.4
Cc1ccc(CC(=O)N2CCN(c3ccc([N+](=O)[O-])cc3)CC2)cc1	PGC1a acetyl up 112.8
CC(C)NC(=O)Nc1ccc2c(c1)C(=O)N([C@@H](C)CO)C[C@@H](C)[C@H](CN(C)C(=O)NC(C)C)OCCCC[C@@H](C)O2	none
Cc1cccc(-n2c(=O)cc(N3CCN(c4ccc(F)cc4)CC3)[nH]c2=O)c1	none
O=C(C[C@H]1C[C@@H]2c3cc(NS(=O)(=O)c4ccc(F)cc4)ccc3O[C@@H]2[C@@H](CO)O1)N1CCc2ccccc2C1	none
C[C@H]1CN([C@@H](C)CO)C(=O)c2cc(C3=CCCC3)cnc2O[C@@H]1CN(C)C(=O)c1cccnc1	none
COc1ccc(C(=C(CC(=O)O)C(=O)OC(C)(C)C)c2cc(OC)c(OC)c(OC)c2)cc1OC	none
COc1ccc(-c2ccc(C3[C@@H]4CN(C(=O)Nc5cccc(F)c5)C[C@H]3N4)cc2)cc1 (stereo not given in full)	PGC1a acetyl up 64.3
C[C@@H]1CN([C@@H](C)CO)C(=O)c2cc(C3=CCCC3)cnc2O[C@@H]1CN(C)C(=O)Nc1cccc(F)c1	PGC1a acetyl up 131.2
O=C(NCC1CC1)Nc1ccccc1F	none
CN(C)c1ncnc2c1ncn2C1OC(CO)C(O)C1O (stereo not given)	none
CCC(C)(CC(=O)O)CC(=O)Nc1cc(C(F)(F)F)cc(C(F)(F)F)c1 (stereo not given)	none
CCC(C)NCCOCCOc1ccc(C)cc1OC (stereo not given)	none
C[C@H](CO)N1C[C@H](C)[C@@H](CN(C)Cc2cccnc2)Oc2cc(C#CC3CCCCC3)ccc2S1(=O)=O	none
CCOC(=O)CSc1nnc(-c2ccc(OC)cc2)n1CC	PGC1a acetyl up 100.1
Cc1nnc(-c2ccccc2)c(=O)n1/N=C/c1c(O)ccc2ccccc12	none
CCOc1ccc(-c2[nH]ncc2-c2ccc(OC)c(OC)c2)c(O)c1	PGC1a acetyl up 67.6
Cc1cc(O)c(N=Nc2ccc(C(=O)O)cc2)cc1C	none
Cc1ccccc1NCC(=O)N/N=C/C(Br)=C/c1ccccc1	PGC1a acetyl up 150.3
O=C(C[C@@H]1C[C@@H]2c3cc(NC(=O)Nc4ccccc4F)ccc3O[C@@H]2[C@H](CO)O1)NCc1ccc(Oc2ccccc2)cc1	none
Cc1ccccc1NC(=O)CC1c2ccccc2CC(C)(C)N1C (stereo not given)	none
C[C@H]1CN([C@@H](C)CO)C(=O)c2cc(-c3cncnc3)cnc2O[C@@H]1CN(C)C(=O)c1cccc(F)c1	none
C[n+]1c2n(c3ccccc31)N=C(c1cc(C(C)(C)C)c(O)c(C(C)(C)C)c1)CS2	PGC1a acetyl up 88.4
C[C@@H]1CN([C@@H](C)CO)C(=O)c2cc(NS(=O)(=O)c3ccc(F)cc3)ccc2O[C@@H]1CN(C)S(=O)(=O)c1ccc(Cl)cc1	none
CCN(CC)c1ccc(NC(=O)c2ccc(NC(=O)C3CCCO3)cc2)c(C)c1 (stereo not given)	PGC1a acetyl up 53.5
N#Cc1cc(Oc2cccc3cccnc23)c(-n2nnc3ccccc32)cc1C#N	PGC1a acetyl up 138.7
CCCN(C)C[C@@H]1Oc2cc(C#C[C@H](C)O)ccc2S(=O)(=O)N([C@H](C)CO)C[C@@H]1C	none
CC(=O)c1cccc(-c2ccnc3c2CC(C(=O)Nc2ccc4c(c2)OCO4)O3)c1 (stereo not given)	PGC1a acetyl up 57.9
CC(C)N1CCc2c(sc(NC(=O)C3CCCCC3)c2C(N)=O)C1	none
O=C(Nc1nc2ccsc2c(=O)s1)C1CCC1	none
O=[N+]([O-])c1ccc(N2CCN(C(=S)NCc3ccc(Cl)cc3)CC2)cc1	PGC1a acetyl up 80.8
CC1(Cc2cc(Cl)ccc2C(F)(F)F)C(=O)Nc2ccc(S(=O)(=O)NC3CCCCC3)cc21 (stereo not given)	PGC1a acetyl up 85.7
OC[C@@H]1CN(Cc2ccccc2)C[C@H](n2cnc3c(NCc4ccc(F)cc4)ncnc32)O1	none
C[C@@H]1CN([C@@H](C)CO)C(=O)c2cc(NC(=O)Nc3cccc4ccccc34)ccc2O[C@@H](C)CCCCO[C@H]1CN(C)C(=O)NC1CCCCC1	none
S=c1sc2c(Cl)ncnc2n1-c1ccccc1	none
COc1ccc(-c2[nH]ncc2-c2ccc3c(c2)OCCO3)c(O)c1	none
C[C@H]1CCCCO[C@H](CN(C)Cc2ccc3c(c2)OCO3)[C@@H](C)CN([C@@H](C)CO)C(=O)c2cc(NC(=O)Nc3ccc(C(F)(F)F)cc3)ccc2O1	none
CN(C)CCCN(C(=O)c1cc2cc([N+](=O)[O-])ccc2s1)c1nc2cc3c(cc2s1)OCCO3	none
COCc1ccc(CN2CCC(n3nccc3NC(=O)c3ccc4c(c3)OCO4)CC2)o1	PGC1a acetyl up 54.1
C[C@@H]1CN([C@@H](C)CO)C(=O)c2cccc(NC(=O)c3ccc(-c4nccs4)cc3)c2O[C@@H]1CN(C)C(=O)Nc1ccc(C(F)(F)F)cc1	none
O=S(=O)(Nc1ccccn1)c1ccc(-n2cccn2)cc1	none
CC(C)(C)c1ccc(O)c(O)c1	none

Screens deposited in PubChem BioAssay by Broad Institute.
